According to the RNAGym collection of RNA variant scans (doi:10.1126/science.aae0568):
Variants at the floor of the assay were thinned out.

B1: tRNA (parent)
chain: GUUCCGUUGGCGUAAUGGUAACGCGUCUCCCUCCUAAGGAGAAGACUGCGGGUUCGAGUCCCGUACGGAACG

Variants of: B1
Experiment: yeast fitness relative to wild type (ratio to wild type); higher = fitter; tRNA-Arg(CCU), competitive growth, 37 C, YPD
Method in brief: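 Variants of the tRNA-Arg(CCU) gene were chemically synthesised with a 3% per-site mutation rate across 69 sites and placed at the native genomic locus in Saccharomyces cerevisiae. Six parallel replicates of the pooled strains were competed in YPD at 37°C for 24 hours, and gene amplicons from the start and end populations were read by 100-nucleotide paired-end sequencing. Darwinian fitness relative to wild type was derived from changes in genotype frequencies. Genotypes required ≥ 100 starting reads, and estimates < 0.5 were set to 0.5.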

Row | Variant | yeast fitness
1 | GUUCUGUUGGUGUAGUGGUAACGCGUCUCCCUCUUAAGGAGAACACGGCGGGUUCGAGUCCCGUACGGAACG [C5U C11U A15G C34U G44C U47G] | ≤ 0.5
2 | GUUCUGUUGGCGUAAUGGUAAGGCGUCUACCUCCUAAGGAGAAGUCUGCGGGUUUGAGUCCCGUACGGAACG [C5U C22G C29A A45U C55U] | ≤ 0.5
3 | GUUCUGUUGGUGUAAUGGUAACGCAUCUCCCUCCUAGGGAGAAGAGUGCGCGUUCGCGUCUCGUACGGAACG [C5U C11U G25A A37G C46G G51C A57C C61U] | ≤ 0.5
4 | GUUCUGUUGGUGUAAUGGUAACGCGUCUCCCUCCUAAGGAGAAGACUGCGGGUUCGAGUCGCCUACGGAACG [C5U C11U C61G G63C] | 0.546
5 | GUUCUGUUGGAGUAAUGGUAACGGGUGUCCCUCCUUACGAGAAGACUGCGGGUUCGAGUCCCGUACCGAACG [C5U C11A C24G C27G A36U G38C G67C] | ≤ 0.5
6 | GUUCUGUUGGCGUAAUGGUAAGGCGUCUGCCUCCUAAGGAGAAGACUGCGGGUUCGAGUCCCGUACGGAACG [C5U C22G C29G] | 0.602
7 | GUUCUGUUGGGGUAAUGGUAACGCGUCUCCCUACUAAGGAGAAGACUGCGGGUUCGAGUCCCGUACGGAACG [C5U C11G C33A] | 0.557
8 | GUUCUGUUGGUGUAAUGGUAACGCGUCUCCCUCCUAAGGAGAAGAGUGCGGGUUCGAGUCCCGUACGGAACG [C5U C11U C46G] | 0.7
9 | GUUCUGUUGGUGUAAUGGUAACGCGUCUCCCUCCUAAGGAGAAGAUUGCGGGUUCGAGUCCCGUACGGAACG [C5U C11U C46U] | 0.752
10 | GUUCUGUUGGCGUAAUGGUAAAGCAUCUCCCUCCUAAGGAGAAGACUGCGGGUUCGAGUCCCGUACGGAACG [C5U C22A G25A] | 0.781
11 | GUUCUGUUGGUGUAGUGGUAACGCGUCUCCCUCCUAAGGAGAAGACUCCGGGUUCGAGUCCCGUACGGAACG [C5U C11U A15G G48C] | 0.553
12 | GUUCUGUUGGUGUAAUGGUAGCGGGUCUCCCUCCUAAGGAGUCGACUGCGGGGUCGCGUCCCGUACGGAACG [C5U C11U A21G C24G A42U A43C U53G A57C] | ≤ 0.5
13 | GUUCUGUUGGGGUAAUGGUAACGCGUCUCCCUCCUAAGGAGAAGACUGCGGGUUCGAGUCCCGUACGGAACG [C5U C11G] | 0.597
14 | GUUCUGUUGGUGUAAUGGUAACGCGUCUCCCUCCUAAGGAGAAGAUUGCGAGUUCGAGUCCCGUAUGGAACG [C5U C11U C46U G51A C66U] | ≤ 0.5
15 | GUUCUGUUGGUGUAGUGGUAACGCGUCUCCCUCCUAAGGAGAAGACUCCGGGUUCGAGUCCCUUACGGAUCG [C5U C11U A15G G48C G63U A70U] | ≤ 0.5
16 | GUUCUGUUGGCGUAAUGGUAAGGCGUCUCCCUCCUAAGGAGAAGACUGCGGGUUCGAGUCCCGUACGGAUCG [C5U C22G A70U] | 0.754
17 | GUUCUGUUGGCGUAAUGGUAAGGGGUCUCAUUCCUAAGGAGAAGACUGCGGGUUCGAGUCCCGUACGGAACG [C5U C22G C24G C30A C31U] | ≤ 0.5
18 | GUUCUGUUGGCGUAAUGGUAAAGCGUCUCCCUCCUAAGGAGAAGACUGCGGGUUCGAGUCCGGUACGGAACG [C5U C22A C62G] | 0.546
19 | GUUCUGUUGGUGUAAUGGUAUCGCGUCUCCCUCCUAAGGAGAAGACUGCGGGUUCGAGUCCCGUACGGAACG [C5U C11U A21U] | 0.696

Row | Variant | yeast fitness
20 | GUUCUGUUGGAGUAAUGGUAACGCGUCUCCCUCCUAAGGAGAACACUGCGGGUUCGAGUCCCGUACGGAACG [C5U C11A G44C] | ≤ 0.5
21 | GUUCUGUUGGUGUAAUGGUAACGCGUCUCCCUCCUAAGGAGAAGUCUGCGGGUUCGAGUCCCGUACGGACCG [C5U C11U A45U A70C] | 0.725
22 | GUUCUGUUGGGGUAAUGGUAACGCGUCUGCCUCCUAAGGAGAAGACUGCGGGUUCGAGUCCCGUACGGAACG [C5U C11G C29G] | 0.733
23 | GUUCUGUUGGAGUAAUGGUAACGGGUGUCCCUCCUUACGAGAAGACUGCGGGUUCGAGUCCCGUACGGAACG [C5U C11A C24G C27G A36U G38C] | ≤ 0.5
24 | GUUCUGUUGGCGUAAUGGUAAAGCGUCUCCCUCCUAAGGAGAAGACUGCGGGUUCGAGUCCCGUACGGAACG [C5U C22A] | 0.84
25 | GUUCUGUUGGCGUAAUGGUAAGGCGUCUCCCUCCUAAGGAGAAGACUGCGGGUUCGAGUCCCGUACGGAACG [C5U C22G] | 0.991
26 | GUUCUGUUGGGGUAAUGGUAACGCGUCUCCUUCCUAAGGACAAGACUGCGGGUGCGAGUCCCGUACGGAACG [C5U C11G C31U G41C U54G] | 0.746
27 | GUUCUGUUGGUGUAAUGGUAACGCGUCUCCCUCCUAAAGAGAAGACUGCGGGUUCGACUCUCGUAUGGAACG [C5U C11U G38A G58C C61U C66U] | 0.573
28 | GUUCUGUUGGUGUCAUGGUAACGCGUCUCCCUCCUAAGGAGAAGACUGCGGGUUCGAGUCACGUACGGAACG [C5U C11U A14C C61A] | ≤ 0.5
29 | GUUCUGUUGGGGUAAUGGUAACGCGUCUCCCUACUAAGGAGAAGACUGCGGGUUCGAGUCCCGUACAGAACG [C5U C11G C33A G67A] | ≤ 0.5
30 | GUUCUGUUGGAGUAAUGGUAACGCGUCUCCCUCCUAAGGAGAAGACUGCGGGUUCGAGUCCCGUACGGUACG [C5U C11A A69U] | ≤ 0.5
31 | GUUCUGUUGGGGUAAUGGGAACGGGUCUCUCUCCUAAGGAGAAGACUGCGGGUUCGAGUCCCGUACGGAACG [C5U C11G U19G C24G C30U] | 0.547
32 | GUUCUGUUGGUGUAAUGGUAACGCCUCUCCCUCCUAAGGAGAAGACUGCGGGUUCGAGUCCCGUACGGAACG [C5U C11U G25C] | 0.694
33 | GUUCUGUUGGAGUAAUGGUAACGCGACUUAUUCCUAAGGAGAAGACUGCGGGUUCGAGUCCCGUACGGAACG [C5U C11A U26A C29U C30A C31U] | ≤ 0.5
34 | GUUCUGUUGGAGUAAUGGUAACGCGUCGCCCUCCUAAGGAGAACACUGCGGGUUCGAGUCCCGUACGGAACG [C5U C11A U28G G44C] | ≤ 0.5
35 | GUUCUGUUGGGGUAAUGGUAACGUGUCUCCCUCCUAAGGAGCAGACUGCGGGUUCGAGUCCCGUCCGGAACG [C5U C11G C24U A42C A65C] | 0.605
36 | GUUCUGUUGGGGUAAUGGUAACGGGUCUCCCUCCUAAGGAGAAGACUGCGGGUUCGAGUCCCGUACGGAACG [C5U C11G C24G] | ≤ 0.5
37 | GUUCUGUUGGCGUAAUGGUAAAGCGUCUCCCUCCUAAGGAGCAGACUGCGGGUUGGCGUCCUGUACGGAACG [C5U C22A A42C C55G A57C C62U] | ≤ 0.5
